Source: ChEMBL document CHEMBL3616374, “Structure-Activity Relationship Studies of Orally Active Antimalarial 2,4-Diamino-thienopyrimidines” (J Med Chem, 2015)
pIC50: −log10 of the molar value. ≈ marks a conversion by molar mass, not a printed value.

Columns and labels:
[1] = tested on: Plasmodium falciparum; assay: Antiplasmodial activity against multidrug-sensitive Plasmodium falciparum NF54 by [3H]-hypoxanthine incorporation assay; assay type: functional, organism-based
Procedure, shortened: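 IC50 against P. falciparum NF54 was run with chloroquine and artesunate as reference drugs in every experiment. Values are the mean of at least 2 independent experiments.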

[2] = tested on: Plasmodium falciparum; assay: Antiplasmodial activity against multidrug-resistant Plasmodium falciparum K1 by [3H]-hypoxanthine incorporation assay; assay type: functional, organism-based
Procedure, shortened: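 In vitro IC50 against the multidrug-resistant K1 strain of P. falciparum. Chloroquine and artesunate were run as reference drugs in every experiment. Values are means of ≥2 independent experiments.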

[3] = Solubility of the compound in 0.01 M HCl at pH 2; assay type: physicochemical
Procedure, shortened: (§1)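 Solubility was measured by a scaled-down shake flask method.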

[4] = Solubility of the compound in phosphate buffer at pH 6.5; assay type: physicochemical; procedure, shortened: as §1
[5] = Metabolic stability of the compound in human liver microsomes at 0.1 uM after 30 mins by LC-MS/MS analysis; assay type: ADME; conditions: read-out: Stability
Procedure, shortened: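 A one-point microsomal stability assay was used, expressed as the percentage of parent compound remaining after 30 min incubation.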

[6] = Degradation half-life in human liver microsomes at 0.1 uM by LC-MS/MS analysis; assay type: ADME
[7] = Intrinsic clearance in human liver microsomes assessed per mg of protein at 0.1 uM by LC-MS/MS analysis; assay type: ADME; conditions: read-out: CLH
[8] = Partition coefficient, log D of the compound at pH 7.4 by HPLC chromatographic method; assay type: physicochemical; conditions: octanol/water
Procedure, shortened: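 logD was estimated by HPLC-DAD-MS.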

[9] = target: Voltage-gated inwardly rectifying potassium channel KCNH2 (Homo sapiens, UniProt Q12809); assay: Inhibition of human ERG expressed in CHO cells by patch clamp electrophysiology assay; assay type: cell-based
Sequence of Voltage-gated inwardly rectifying potassium channel KCNH2 (Q12809 whole entry): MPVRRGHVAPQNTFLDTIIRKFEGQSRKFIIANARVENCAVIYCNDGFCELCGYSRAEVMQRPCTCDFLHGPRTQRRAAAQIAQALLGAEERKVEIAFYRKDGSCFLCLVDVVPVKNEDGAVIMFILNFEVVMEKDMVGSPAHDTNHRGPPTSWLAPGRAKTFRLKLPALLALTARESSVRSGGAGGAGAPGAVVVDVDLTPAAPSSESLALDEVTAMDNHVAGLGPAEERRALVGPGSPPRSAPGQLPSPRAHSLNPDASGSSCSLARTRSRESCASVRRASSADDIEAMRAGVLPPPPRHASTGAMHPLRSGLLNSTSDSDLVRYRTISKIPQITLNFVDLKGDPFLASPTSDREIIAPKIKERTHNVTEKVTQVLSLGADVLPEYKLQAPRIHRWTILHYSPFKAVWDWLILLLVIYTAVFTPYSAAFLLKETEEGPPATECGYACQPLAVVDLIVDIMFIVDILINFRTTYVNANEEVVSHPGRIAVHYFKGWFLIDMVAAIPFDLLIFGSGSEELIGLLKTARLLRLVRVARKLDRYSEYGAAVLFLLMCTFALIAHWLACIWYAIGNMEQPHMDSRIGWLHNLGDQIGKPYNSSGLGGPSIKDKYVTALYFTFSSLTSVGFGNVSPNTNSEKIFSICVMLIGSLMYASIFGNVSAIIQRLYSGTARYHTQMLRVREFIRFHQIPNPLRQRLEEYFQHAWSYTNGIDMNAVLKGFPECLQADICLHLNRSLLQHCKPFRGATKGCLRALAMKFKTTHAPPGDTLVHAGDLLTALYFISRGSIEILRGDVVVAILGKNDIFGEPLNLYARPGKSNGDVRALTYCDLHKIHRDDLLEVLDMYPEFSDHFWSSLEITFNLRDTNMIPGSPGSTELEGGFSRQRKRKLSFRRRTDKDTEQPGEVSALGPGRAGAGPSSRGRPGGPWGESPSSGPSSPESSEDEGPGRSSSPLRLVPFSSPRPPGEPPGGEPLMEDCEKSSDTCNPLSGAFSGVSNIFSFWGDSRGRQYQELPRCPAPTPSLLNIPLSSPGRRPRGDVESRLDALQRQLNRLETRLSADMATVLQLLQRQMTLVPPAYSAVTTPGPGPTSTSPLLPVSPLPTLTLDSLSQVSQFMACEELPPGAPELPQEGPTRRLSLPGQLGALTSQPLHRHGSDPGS

[10] = tested on: Vero; assay: Cytotoxicity against African green monkey Vero cells after 48 hrs by MTT assay; assay type: cell-based; conditions: chlorocebus sabaeus
[11] = Selectivity index ratio of IC50 for African green monkey Vero cells to IC50 for Plasmodium falciparum NF54; assay type: functional
[12] = tested on: Mus musculus; assay: Acute toxicity in GFP-transfected Plasmodium berghei ANKA infected NMRI mouse at 50 mg/kg, po qd for 4 days; assay type: organism-based; conditions: in vivo, 96 h
Procedure, shortened: (§2)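 P. berghei-infected mice dosed orally at 50 mg/kg once daily for 4 days. Compound was dissolved or suspended in a standard non-solubilizing HPMC suspension vehicle. Mice were watched for acute toxicity after dosing. Parasitemia reduction was calculated against untreated infected controls, and survival was recorded as mean survival time in days.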

[13] = tested on: Mus musculus; assay: Dose normalized AUC (0 to 5 hrs) in BALB/C mouse at 50 mg/kg, po; assay type: ADME, organism-based; conditions: in vivo
[14] = Cmax in BALB/C mouse at 50 mg/kg, po; assay type: ADME, organism-based; set-up: dose 50 mg/kg, route oral; conditions: in vivo
[15] = AUC (0 to 24 hrs) in BALB/C mouse at 50 mg/kg, po; assay type: ADME, organism-based; set-up: time < 24 hr, dose 50 mg/kg, route oral; conditions: in vivo
[16] = tested on: Plasmodium berghei; assay: Antimalarial activity against GFP-transfected Plasmodium berghei ANKA infected in NMRI mouse assessed as mean survival time at 50 mg/kg, po qd for 4 days by flow cytometry analysis; assay type: functional; procedure, shortened: as §2
[17] = tested on: Plasmodium berghei; assay: Antimalarial activity against GFP-transfected Plasmodium berghei ANKA infected in NMRI mouse assessed as reduction of parasitemia in blood at 50 mg/kg, po qd for 4 days by flow cytometry analysis; assay type: functional; set-up: scale not given: the % may be the effect or the level left
Procedure, shortened: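 In P. berghei-infected mice, compound was dissolved or suspended in a standard non-solubilizing HPMC suspension vehicle and given orally once daily for 4 days (4 × 50 mg/kg). Parasitemia reduction was expressed as % relative to untreated control mice. Mean survival time in days was also recorded.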

pIC50 [1] | SMILES | pIC50 [2] | solubility [3] [µg/mL] | solubility [4] [µg/mL] | remaining at 0.5 h, 0.1 µM [5] [%] | other results
< 5.60 | Nc1nc(N2CCC(O)CC2)c2sc(-c3ccc(C(F)(F)F)cc3)cc2n1 |  |  |  |  | 
7.37 | CNc1nc(NCCCN2CCOCC2)c2sc(-c3ccc(C(F)(F)F)cc3)cc2n1 |  | 196 (≈ 434 µM) | 96 (≈ 213 µM) |  | half-life at 0.1 µM [6]: 0.398 h; microsomal CLint at 0.1 µM [7]: 72.4 µL/min/mg
5.94 | CNc1nc(N)c2sc(-c3ccc(C(F)(F)F)cc3)cc2n1 |  | > 100 | 3.1 (≈ 9.56 µM) |  | chromatographic logD [8]: 3.4
6.94 | CNc1nc(NC(C)(C)C)c2sc(-c3ccc(C(F)(F)F)cc3)cc2n1 |  | 1.6 (≈ 4.21 µM) | < 1.6 |  | chromatographic logD [8]: > 5.3; half-life at 0.1 µM [6]: 2.07 h; microsomal CLint at 0.1 µM [7]: 14 µL/min/mg
7.02 | CNc1nc(N2CCNCC2)c2sc(-c3ccc(C(F)(F)F)cc3)cc2n1 |  |  |  |  | 
< 5.66 | CNc1nc(-c2ccc(C(F)(F)F)cc2)c2sc(-c3ccc(C(F)(F)F)cc3)cc2n1 |  |  |  |  | 
7.38 | CN(C)CCCNc1nc(NCc2ccccc2)nc2cc(-c3ccc(C(F)(F)F)cc3)sc12 |  | 208 (≈ 428 µM) | < 5 | 100 | 
6.79 | CN(C)CCCNc1nc(N2CCNCC2)nc2cc(-c3ccc(C(F)(F)F)cc3)sc12 |  | 198 (≈ 426 µM) | 178 (≈ 383 µM) |  | half-life at 0.1 µM [6]: > 1.67 h; microsomal CLint at 0.1 µM [7]: < 17 µL/min/mg
< 5.67 | CN(C)CCCNc1nc(N2CCOCC2)nc2cc(-c3ccc(C(F)(F)F)cc3)sc12 |  | 211 (≈ 453 µM) | < 5 | 92 | 
5.84 | CS(=O)(=O)c1ccc(-c2nc(N3CCNCC3)nc3cc(-c4ccc(C(F)(F)F)cc4)sc23)cc1 |  | 174 (≈ 336 µM) | < 5 |  | 
7.44 | Nc1nc(NC2CCCNC2)c2sc(-c3ccc(C(F)(F)F)cc3)cc2n1 (centres undefined) |  | 125 (≈ 318 µM) | 125 (≈ 318 µM) | 69 | 
7.30 | CN1CCC(Nc2nc(N)nc3cc(-c4ccc(C(F)(F)F)cc4)sc23)CC1 |  | 147 (≈ 361 µM) | 147 (≈ 361 µM) | 95 | 
6.77 | Nc1nc(NC2CCCCC2)c2sc(-c3ccc(C(F)(F)F)cc3)cc2n1 |  |  |  |  | 
6.03 | Nc1nc(NC2CNC2)c2sc(-c3ccc(C(F)(F)F)cc3)cc2n1 |  |  |  |  | 
6.35 | Nc1nc(NC2CCOCC2)c2sc(-c3ccc(C(F)(F)F)cc3)cc2n1 |  | < 5 | < 5 | 98 | pIC50 [9]: 6.15
6.17 | Nc1nc(NC2CCS(=O)(=O)CC2)c2sc(-c3ccc(C(F)(F)F)cc3)cc2n1 |  |  |  |  | 
< 5.61 | N#CC1CCN(c2nc(N)nc3cc(-c4ccc(C(F)(F)F)cc4)sc23)CC1 |  |  |  |  | 
< 5.62 | Nc1nc(N2CCC(F)(F)CC2)c2sc(-c3ccc(C(F)(F)F)cc3)cc2n1 |  |  |  |  | 

The next lines start with the compound.

SMILES | pIC50 [1] | pIC50 [2] | solubility [3] [µg/mL] | solubility [4] [µg/mL] | remaining at 0.5 h, 0.1 µM [5] [%] | other results
CNc1nc(NCCCN)c2sc(-c3ccc(C(F)(F)F)cc3)cc2n1 | < 5.58 | < 5.58 |  |  |  | 
CNc1nc(NCCCO)c2sc(-c3ccc(C(F)(F)F)cc3)cc2n1 | 6.95 | 6.63 |  |  |  | 
CNc1nc(OCCCN(C)C)c2sc(-c3ccc(C(F)(F)F)cc3)cc2n1 | 5.74 | < 5.61 | 174 (≈ 424 µM) | 174 (≈ 424 µM) |  | 
CNc1nc(NCCN2CCNCC2)c2sc(-c3ccc(C(F)(F)F)cc3)cc2n1 | 7.47 | 7.43 | 203 (≈ 465 µM) | 115 (≈ 263 µM) | 100 | 
CNc1nc(NCCN2CCOCC2)c2sc(-c3ccc(C(F)(F)F)cc3)cc2n1 | 7.10 | 6.92 | 213 (≈ 487 µM) | 42 (≈ 96 µM) | 51 | 
CNc1nc(NCC(F)(F)F)c2sc(-c3ccc(C(F)(F)F)cc3)cc2n1 | 7.33 | 6.86 | 28 (≈ 68.9 µM) | < 5 | 75 | pIC50 [9]: < 4.48
CNc1nc(NC2CC2)c2sc(-c3ccc(C(F)(F)F)cc3)cc2n1 | 6.86 | 6.35 | 120 (≈ 329 µM) | < 5 |  | half-life at 0.1 µM [6]: 1.15 h; microsomal CLint at 0.1 µM [7]: 25.2 µL/min/mg
CNc1nc(N2CCC(N)CC2)c2sc(-c3ccc(C(F)(F)F)cc3)cc2n1 | 7.38 |  | > 200 | 17 (≈ 41.7 µM) | 93 | Activity [10]: Non-toxic; Ratio IC50 [11]: >100; Activity [12]: Non-toxic; AUC/dose [13]: 7.63 min.ug/ml/(mg/kg); Cmax [14]: 3690 nM; AUC(0-t) at 24 h [15]: 78.2 µM·h; MSD [16]: 7 days; Activity [17]: 81%
CNc1nc(NC2CCNCC2)c2sc(-c3ccc(C(F)(F)F)cc3)cc2n1 | 7.72 | 7.62 | 218 (≈ 535 µM) | 147 (≈ 361 µM) | 84 | Activity [10]: Non-toxic; Ratio IC50 [11]: >100; Activity [12]: Non-toxic; AUC/dose [13]: 4.24 min.ug/ml/(mg/kg); Cmax [14]: 2470 nM; AUC(0-t) at 24 h [15]: 25 µM·h; MSD [16]: 12 days; Activity [17]: 99.7%
CNc1nc(NC2CCOCC2)c2sc(-c3ccc(C(F)(F)F)cc3)cc2n1 | 7.33 | 6.85 | < 5 | < 5 | 100 | 
CNc1nc(Nc2cccc(C(N)=O)c2)c2sc(-c3ccc(C(F)(F)F)cc3)cc2n1 | 7.28 | 6.95 | 85 (≈ 192 µM) | 8 (≈ 18 µM) | 83 | 
CN(C)CCCNc1nc(N)nc2cc(-c3ccc(C(F)(F)F)cc3)sc12 | 7.24 |  | 210 (≈ 531 µM) | 148 (≈ 374 µM) | 94 | half-life at 0.1 µM [6]: 1.73 h; microsomal CLint at 0.1 µM [7]: 16.9 µL/min/mg
CN(C)CCCNc1nc(N(C)C)nc2cc(-c3ccc(C(F)(F)F)cc3)sc12 | 7.00 |  | 212 (≈ 501 µM) | 168 (≈ 397 µM) | 66 | 
CN(C)CCCNc1ncnc2cc(-c3ccc(C(F)(F)F)cc3)sc12 | 6.30 |  | 209 (≈ 549 µM) | 205 (≈ 539 µM) | 91 | 
CN(C)CCCNc1nc(Cl)nc2cc(-c3ccc(C(F)(F)F)cc3)sc12 | 5.97 |  |  |  |  | 
COc1nc(NCCCN(C)C)c2sc(-c3ccc(C(F)(F)F)cc3)cc2n1 | 5.86 | 5.86 | 214 (≈ 521 µM) | < 5 |  | half-life at 0.1 µM [6]: > 1.67 h; microsomal CLint at 0.1 µM [7]: < 17 µL/min/mg
Nc1nc(NC2CCNCC2)c2sc(-c3ccc(C(F)(F)F)cc3)cc2n1 | 7.60 | 7.62 | 168 (≈ 427 µM) | 168 (≈ 427 µM) | 100 | chromatographic logD [8]: 2.4; half-life at 0.1 µM [6]: > 2.5 h; microsomal CLint at 0.1 µM [7]: < 11.6 µL/min/mg; Activity [12]: Non-toxic; MSD [16]: 7 days; Activity [17]: 78%
Nc1nc(NC2CCNC2)c2sc(-c3ccc(C(F)(F)F)cc3)cc2n1 (centres undefined) | 7.00 | 6.94 | 155 (≈ 409 µM) | 155 (≈ 409 µM) |  | half-life at 0.1 µM [6]: > 2.5 h; microsomal CLint at 0.1 µM [7]: < 11.6 µL/min/mg; pIC50 [9]: 5.62
Nc1nc(N2CCC(N)CC2)c2sc(-c3ccc(C(F)(F)F)cc3)cc2n1 | 7.70 | 7.48 | 134 (≈ 341 µM) | 134 (≈ 341 µM) | 100 | chromatographic logD [8]: 2.4; half-life at 0.1 µM [6]: > 2.5 h; microsomal CLint at 0.1 µM [7]: < 11.6 µL/min/mg; Activity [10]: Non-toxic; Ratio IC50 [11]: >100; AUC/dose [13]: 2.63 min.ug/ml/(mg/kg); Cmax [14]: 1360 nM; AUC(0-t) at 24 h [15]: 21.6 µM·h; MSD [16]: 26 days; Activity [17]: 99.8%; pIC50 [9]: 5.21
C[C@H]1[C@H](OC(=O)CCC(=O)O)O[C@@H]2O[C@@]3(C)CC[C@H]4[C@H](C)CC[C@@H]1[C@@]24OO3 [ARTESUNATE] | 8.40 | 8.52 |  |  |  | 
